ChEMBL document CHEMBL1914420, “Investigation of the pyrazinones as PDE5 inhibitors: evaluation of regioisomeric projections into the solvent region” (Bioorg Med Chem Lett, 2011)
pIC50: −log10 of the molar value.

test system: not listed separately; assay: Selectivity ratio of IC50 for PDE6 to IC50 for PDE5
Outline: (§1)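 Fold selectivity calculated as PDE11 IC50/PDE5 IC50 or PDE6 IC50/PDE5 IC50, with IC50 values in nM.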

| Compound | Ratio IC50 |
| --- | --- |
| COc1ccc(-c2cc3c(nn2)c(NCC(=O)N(C)C)nc(=O)n3CCOCC(F)(F)F)cn1 | 2200 |
| CCCOCCn1c(=O)nc(N2CCN(CCO)CC2)c2cnc(-c3ccc(OC)nc3)cc21 | 181 |
| COc1ccc(-c2cc3c(nn2)c(N2CCN(CCO)CC2)nc(=O)n3CCOCC(F)(F)F)cn1 | 818 |
| CCCOCCn1c(=O)c(N2CCN(CCO)CC2)nc2ncc(-c3ccc(OC)nc3)cc21 | 245 |

Now from value to compound:

| Ratio IC50 | Compound |
| --- | --- |
| 194 | CCCOCCn1c(=O)nc(N2CCC(O)CC2)c2nnc(-c3ccc(OC)nc3)cc21 |
| 290 | CCCOCCn1c(=O)nc(NCCO)c2nnc(-c3ccc(OC)nc3)cc21 |
| 139 | CCCOCCn1c(=O)nc(NCCC(=O)O)c2nnc(-c3ccc(OC)nc3)cc21 |
| 162 | CCCOCCn1c(=O)nc(N2CCCC(C(=O)O)C2)c2nnc(-c3ccc(OC)nc3)cc21 (configuration not stated) |
| 1020 | CCCOCCn1c(=O)nc(NC2CCC(O)CC2)c2ncc(-c3ccc(OC)nc3)cc21 (configuration not stated) |

biological target: cGMP-specific 3',5'-cyclic phosphodiesterase (Homo sapiens, UniProt O76074); assay: Inhibition of PDE5

| Compound | pIC50 |
| --- | --- |
| COc1ccc(-c2cc3c(nn2)c(NCC(=O)N(C)C)nc(=O)n3CCOCC(F)(F)F)cn1 | 9.42 |
| CCCOCCn1c(=O)nc(N2CCN(CCO)CC2)c2cnc(-c3ccc(OC)nc3)cc21 | 8.86 |
| COc1ccc(-c2cc3c(nn2)c(N2CCN(CCO)CC2)nc(=O)n3CCOCC(F)(F)F)cn1 | 9.19 |
| CCCOCCn1c(=O)c(N2CCN(CCO)CC2)nc2ncc(-c3ccc(OC)nc3)cc21 | 9.46 |

Stronger by pIC50, values ahead:

| pIC50 | Compound |
| --- | --- |
| 9.55 | CCCOCCn1c(=O)nc(N2CCC(O)CC2)c2nnc(-c3ccc(OC)nc3)cc21 |
| 9.66 | CCCOCCn1c(=O)nc(NCCO)c2nnc(-c3ccc(OC)nc3)cc21 |
| 10.30 | CCCOCCn1c(=O)nc(NCCC(=O)O)c2nnc(-c3ccc(OC)nc3)cc21 |
| 10.22 | CCCOCCn1c(=O)nc(N2CCCC(C(=O)O)C2)c2nnc(-c3ccc(OC)nc3)cc21 (configuration not stated) |
| 10.00 | CCCOCCn1c(=O)nc(NC2CCC(O)CC2)c2ncc(-c3ccc(OC)nc3)cc21 (configuration not stated) |

test system: not listed separately; assay: Selectivity ratio of IC50 for PDE11 to IC50 for PDE5; outline: as §1

| Compound | Ratio IC50 |
| --- | --- |
| COc1ccc(-c2cc3c(nn2)c(NCC(=O)N(C)C)nc(=O)n3CCOCC(F)(F)F)cn1 | 4170 |
| CCCOCCn1c(=O)nc(N2CCN(CCO)CC2)c2cnc(-c3ccc(OC)nc3)cc21 | > 1450 |
| COc1ccc(-c2cc3c(nn2)c(N2CCN(CCO)CC2)nc(=O)n3CCOCC(F)(F)F)cn1 | > 311 |
| CCCOCCn1c(=O)c(N2CCN(CCO)CC2)nc2ncc(-c3ccc(OC)nc3)cc21 | 1770 |

Now from value to compound:

| Ratio IC50 | Compound |
| --- | --- |
| 240 | CCCOCCn1c(=O)nc(N2CCC(O)CC2)c2nnc(-c3ccc(OC)nc3)cc21 |
| 240 | CCCOCCn1c(=O)nc(NCCO)c2nnc(-c3ccc(OC)nc3)cc21 |
| 250 | CCCOCCn1c(=O)nc(NCCC(=O)O)c2nnc(-c3ccc(OC)nc3)cc21 |
| 297 | CCCOCCn1c(=O)nc(N2CCCC(C(=O)O)C2)c2nnc(-c3ccc(OC)nc3)cc21 (configuration not stated) |
| 3830 | CCCOCCn1c(=O)nc(NC2CCC(O)CC2)c2ncc(-c3ccc(OC)nc3)cc21 (configuration not stated) |
